One test deals with HeLa. Nature of the test: Cytotoxicity against human HeLa cells after 48 hrs by MTT assay. It counts as functional, cell-based. A digest of the protocol:
(§1)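 Cells seeded at 5000 per well, left overnight, then exposed to compound at 0–50 μM for 48 h. MTT (20 μL of 2.5 mg mL−1) added for a further 4 h at 37 °C, formazan dissolved in DMSO, absorbance read at 570 nm. Quadruplicate wells, N > 2 determinations, mean IC50 taken as the concentration reducing cell number to 50%.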
In general terms: Formazan colour is commonly taken as a measure of viable cells.

The subject of a further test is PC-3. Briefly: Cytotoxicity against human PC3 cells after 48 hrs by MTT assay. It counts as functional, cell-based. As to conditions: PC-3, 48 h. The method, boiled down:
as §1

The next test has as its system A549. Briefly: Cytotoxicity against human A549 cells after 48 hrs by MTT assay. It counts as functional, cell-based. As to conditions: A549, 48 h. A digest of the protocol: as §1
Test [1] has as its target T1, DNA topoisomerase 1 (Homo sapiens) (UniProt P11387).
T1 sequence (whole entry): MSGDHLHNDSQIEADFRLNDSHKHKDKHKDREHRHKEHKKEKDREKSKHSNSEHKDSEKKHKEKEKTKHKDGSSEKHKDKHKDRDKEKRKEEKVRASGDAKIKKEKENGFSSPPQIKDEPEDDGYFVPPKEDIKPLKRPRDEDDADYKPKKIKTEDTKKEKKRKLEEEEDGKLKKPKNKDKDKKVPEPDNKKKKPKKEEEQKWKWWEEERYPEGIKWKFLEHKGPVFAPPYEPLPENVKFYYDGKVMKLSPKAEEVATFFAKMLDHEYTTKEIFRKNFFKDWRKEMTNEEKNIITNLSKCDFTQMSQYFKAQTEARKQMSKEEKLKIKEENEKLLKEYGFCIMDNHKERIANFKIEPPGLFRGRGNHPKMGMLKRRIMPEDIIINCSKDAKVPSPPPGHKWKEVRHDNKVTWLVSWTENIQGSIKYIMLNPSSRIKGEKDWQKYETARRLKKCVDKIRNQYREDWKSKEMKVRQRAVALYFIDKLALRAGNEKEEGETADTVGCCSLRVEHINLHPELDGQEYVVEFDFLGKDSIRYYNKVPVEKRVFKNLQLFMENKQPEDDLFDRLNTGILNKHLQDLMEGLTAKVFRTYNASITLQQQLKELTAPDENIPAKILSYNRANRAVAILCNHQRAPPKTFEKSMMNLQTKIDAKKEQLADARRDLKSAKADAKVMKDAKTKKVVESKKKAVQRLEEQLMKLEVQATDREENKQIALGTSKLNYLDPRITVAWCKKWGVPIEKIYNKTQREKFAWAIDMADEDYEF
Briefly: Inhibition of topoisomerase 1 (unknown origin)-mediated pBR322 DNA relaxation at 50 uM after 30 mins by agarose gel electrophoresis. A digest of the protocol:
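Topo I relaxation of pBR322 with compound at 30 min, 37 °C, camptothecin positive control. Stopped with SDS/bromophenol blue/glycerol dye, run on 1% agarose in TAE for 1.5 h, Ged Red stained, UV visualized.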

The species entered for test [2] is Homo sapiens. Briefly: Inhibition of human topoisomerase 2-mediated pBR322 DNA relaxation at 20 uM after 30 mins by agarose gel electrophoresis.
The next test relates to MDA-MB-231. Briefly: Cytotoxicity against human MDA-MB-231 cells after 48 hrs by MTT assay. It is filed as functional, cell-based. As to conditions: MDA-MB-231, 48 h. The method, boiled down:
as §1

Another test relates to HL-60. Briefly: Cytotoxicity against human HL60 cells after 48 hrs by MTT assay. As to conditions: HL-60, 48 h. It is filed as functional, cell-based. The method, boiled down:
as §1

The species named for test [3] is Homo sapiens. Nature of the test: Inhibition of human topoisomerase 2-mediated pBR322 DNA relaxation at 50 uM after 30 mins by agarose gel electrophoresis. The method, boiled down: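 Relaxation of 200 ng supercoiled pBR322 by 1 U Topo II (TopoGEN) in 20 μL buffer: 50 mM Tris-HCl pH 8.0, 150 mM NaCl, 10 mM MgCl2, 2 mM ATP, 0.5 mM DTT, 30 μg/mL BSA. Incubated 30 min at 37 °C, stopped with sarcosyl/glycerol dye. Products run on 1% agarose in TAE (1.5 h, 75 V), Ged Red stained, UV imaged; etoposide positive control.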

A further test deals with Raji. Briefly: Cytotoxicity against human Raji cells after 48 hrs by MTT assay. It is filed as functional, cell-based. The method, boiled down:
as §1

We go through 19 compounds from ChEMBL document CHEMBL4257549, “Design, synthesis and biological evaluation of benzimidazole-rhodanine conjugates as potent topoisomerase II inhibitors” (Medchemcomm, 2018).

Calls of active or inactive are those of the source. The rule behind the calls is not given here.

The term IC50 denotes the concentration that gives 50% inhibition. A high value points to a need for much substance. Turning to `COc1ccc2c(c1)nc(/C=C1\SC(=S)N(CC(=O)O)C1=O)n2Cc1ccccc1F`, the IC50 in the test on HeLa worked out at 22.5 µM; with PC-3 it was 24.7 µM; in the test on A549 it was 18.4 µM; in the test with MDA-MB-231, 16.9 µM; in the test on HL-60, 3.41 µM; with Raji it was 11.5 µM. For the same compound, the inhibition entry (in [1]; in the test listed under Homo sapiens [2]) was “inactive” in each case. The inhibition entry in the test listed under Homo sapiens [3] was “Active”.

`O=C(O)CN1C(=O)/C(=C/c2nc3ccccc3n2Cc2ccc(Br)cc2F)SC1=S`: the IC50 with HeLa is greater than 50 µM; in the test with PC-3, 21.1 µM; with A549, 27.3 µM; with MDA-MB-231 it was 28.4 µM; in the test on HL-60 it was 6.42 µM; with Raji it was 11.4 µM. Also, the inhibition entry (in [1]; in the test listed under Homo sapiens [2]) was “inactive” each time. In the test listed under Homo sapiens [3], the inhibition result is “Active”.

Turning to `O=C1NC(=S)S/C1=C\c1nc2ccccc2n1Cc1ccccc1F`, the IC50 with HeLa is 36.1 µM; with PC-3 it was greater than 50 µM; in the test with A549, greater than 50 µM; with MDA-MB-231 it was 21.3 µM; with HL-60, 8.42 µM; in the test with Raji, 25.5 µM. Besides, the inhibition entry in test [1] was “inactive”. For the same compound, in the test listed under Homo sapiens [2], the inhibition result is “Active”.

With `O=C(O)CN1C(=O)/C(=C/c2nc3ccccc3n2Cc2ccccc2)SC1=S`, the IC50 came out at 22.7 µM with HeLa; 10.8 µM in the test on PC-3; 8.76 µM in the test with A549; 1.82 µM with MDA-MB-231; 0.96 µM in the test on HL-60; 3.86 µM in the test with Raji. Further, in [1], the inhibition entry is “inactive”. The inhibition entry in the test filed under Homo sapiens [2] and in the test listed under Homo sapiens [3] was “Active” throughout.

As to `O=C(O)CN1C(=O)/C(=C/c2nc3ccccc3n2Cc2ccc([N+](=O)[O-])cc2)SC1=S`, the concentration for half-maximal inhibition (IC50) in the test with HeLa worked out at 18.6 µM; in the test with PC-3, 8.27 µM; in the test with A549 it was 11.4 µM; with MDA-MB-231, 7.76 µM; with HL-60, 5.32 µM; with Raji, 2.51 µM. Also, the inhibition entry (in [1]; in the test listed under Homo sapiens [2]) was “inactive” each time.

Consider `COc1ccc2nc(/C=C3\SC(=S)N(CC(=O)O)C3=O)n(Cc3ccc(C)cc3)c2c1`, for which the half-maximal inhibitory concentration (IC50) is 6.44 µM in the test on HeLa; 16.2 µM in the test with PC-3; 23.6 µM in the test with A549; 3.77 µM with MDA-MB-231; 1.92 µM in the test with HL-60; 10.8 µM in the test with Raji. In addition, in test [1], the inhibition entry was “inactive”. In addition, the inhibition entry in the test filed under Homo sapiens [2] and in the test filed under Homo sapiens [3] was “Active” throughout.

Take `O=C(O)CN1C(=O)/C(=C/c2nc3cc(F)ccc3n2Cc2ccccc2F)SC1=S`: the half-maximal inhibitory concentration (IC50) was greater than 50 µM with HeLa; greater than 50 µM with PC-3; 32.6 µM in the test with A549; 22.4 µM with MDA-MB-231; greater than 50 µM with HL-60; 20.4 µM in the test with Raji. Also, the inhibition result (in [1]; in the test listed under Homo sapiens [2]) was “inactive” each time. Besides, the inhibition result in the test listed under Homo sapiens [3] is “Active”.

`Cc1ccc(Cn2c(/C=C3\SC(=S)NC3=O)nc3ccccc32)cc1`: the IC50 in the test on HeLa is 25.2 µM; with PC-3, 9.78 µM; with A549, 5.31 µM; in the test on MDA-MB-231, 6.42 µM; in the test with HL-60, 2.66 µM; in the test on Raji, 4.48 µM. For the same compound, in [1], the inhibition result is “inactive”. For the same compound, the inhibition result in the test listed under Homo sapiens [2] was “Active”.

Consider `O=C(O)CN1C(=O)/C(=C/c2nc3ccccc3n2Cc2cccc(F)c2)SC1=S`, for which the half-maximal inhibitory concentration (IC50) is greater than 50 µM with HeLa; 35.7 µM with PC-3; 23.2 µM in the test on A549; 22.5 µM in the test with MDA-MB-231; 7.21 µM in the test on HL-60; 13.3 µM with Raji. For the same compound, the inhibition entry (in [1]; in the test listed under Homo sapiens [2]) was “inactive” each time.

Regarding `CC[C@@]1(O)C(=O)OCc2c1cc1n(c2=O)Cc2cc3ccccc3nc2-1` [CAMPTOTHECIN], the IC50 in the test with HeLa was greater than 50 µM; with PC-3 it was 18.2 µM; with A549 it was 2.21 µM; in the test with MDA-MB-231, 16.4 µM; with HL-60, 0.42 µM; in the test with Raji, 3.27 µM.

`Cc1ccc(Cn2c(/C=C3\SC(=S)N(CCC(=O)O)C3=O)nc3ccccc32)cc1`: the IC50 in the test with HeLa turned out to be 11.2 µM; in the test on PC-3, 9.31 µM; with A549, 8.74 µM; with MDA-MB-231 it was 3.79 µM; in the test with HL-60, 4.14 µM; in the test with Raji it was 6.68 µM. Further, the inhibition result (in test [1]; in the test filed under Homo sapiens [2]) was “inactive” in each case.

On to `O=C(O)CN1C(=O)/C(=C/c2nc3ccccc3n2Cc2ccc(Cl)cc2)SC1=S`, for which the IC50 in the test on HeLa was 8.72 µM; in the test with PC-3 it was 9.67 µM; in the test on A549 it was 17.5 µM; in the test with MDA-MB-231 it was 5.58 µM; in the test with HL-60, 2.65 µM; in the test with Raji it was 11.4 µM. In addition, the inhibition entry in test [1] is “inactive”. In addition, in the test listed under Homo sapiens [2], the inhibition result is “Active”.

As to `O=C(O)CN1C(=O)/C(=C/c2nc3ccccc3n2Cc2ccc(F)cc2)SC1=S`, the concentration for half-maximal inhibition (IC50) amounted to 13.9 µM in the test on HeLa; 4.86 µM in the test on PC-3; 3.57 µM in the test with A549; 2.62 µM in the test on MDA-MB-231; 1.42 µM with HL-60; 1.77 µM with Raji. The inhibition result in test [1] is “inactive”. In addition, the inhibition entry in the test filed under Homo sapiens [2] was “Active”.

Consider `Cc1ccc(C(=O)Cn2c(/C=C3\SC(=S)N(CC(=O)O)C3=O)nc3ccccc32)cc1`, for which the half-inhibitory concentration (IC50) was 27.4 µM in the test with HeLa; 8.75 µM with PC-3; 9.46 µM in the test on A549; 16.9 µM with MDA-MB-231; 15.9 µM in the test on HL-60; 12.3 µM with Raji. In addition, the inhibition entry in [1] was “inactive”. Further, the inhibition result in the test filed under Homo sapiens [2] is “Active”.

`N#Cc1ccc(Cn2c(/C=C3\SC(=S)N(CC(=O)O)C3=O)nc3ccccc32)cc1`: the half-maximal inhibitory concentration (IC50) amounted to 16.3 µM in the test on HeLa; 14.4 µM in the test on PC-3; 26.6 µM in the test on A549; 11.2 µM in the test on MDA-MB-231; 7.64 µM in the test on HL-60; 9.78 µM with Raji. Moreover, the inhibition entry (in test [1]; in the test listed under Homo sapiens [2]) was “inactive” throughout.

Turning to `O=C(O)CN1C(=O)/C(=C/c2nc3ccccc3n2Cc2ccc(C(F)(F)F)cc2)SC1=S`, the concentration for half-maximal inhibition (IC50) with HeLa turned out to be 21.4 µM; in the test with PC-3 it was 22.9 µM; with A549, 25.3 µM; in the test with MDA-MB-231, 12.5 µM; with HL-60, 3.56 µM; with Raji, 18.8 µM. In addition, the inhibition result in test [1] is “inactive”. The inhibition entry in the test filed under Homo sapiens [2] is “Active”.

In the case of `COc1ccc(C(=O)Cn2c(/C=C3\SC(=S)N(CC(=O)O)C3=O)nc3ccccc32)cc1`, the half-inhibitory concentration (IC50) in the test on HeLa was 26.7 µM; in the test with PC-3, 8.75 µM; in the test with A549 it was 5.15 µM; with MDA-MB-231, 12.9 µM; in the test with HL-60, 5.44 µM; in the test on Raji, 6.32 µM. The inhibition result (in [1]; in the test listed under Homo sapiens [2]) was “inactive” in each case.

For `O=C(O)CCN1C(=O)/C(=C/c2nc3ccccc3n2Cc2ccccc2F)SC1=S`, the 50% inhibitory concentration (IC50) is 26.5 µM with HeLa; 28.6 µM with PC-3; 18.7 µM in the test on A549; 9.53 µM in the test with MDA-MB-231; 5.72 µM with HL-60; 11.3 µM in the test on Raji. Besides, the inhibition result (in test [1]; in the test listed under Homo sapiens [2]) was “inactive” throughout.

In the case of `O=C(O)CN1C(=O)/C(=C/c2nc3ccccc3n2Cc2ccc(Br)cc2)SC1=S`, the 50% inhibitory concentration (IC50) was 12.9 µM in the test on HeLa; 8.49 µM in the test on PC-3; 9.12 µM with A549; 8.72 µM in the test with MDA-MB-231; 0.87 µM with HL-60; 1.19 µM with Raji. For the same compound, the inhibition result in [1] was “inactive”. Also, in the test filed under Homo sapiens [2], the inhibition entry is “Active”.
